Measured values from paper PMC9890135 (Molecular Cancer Therapeutics, 2022).

How the values were obtained:
MET [1] = biological target: T1, MET (Homo sapiens, UniProt P08581, DEL964-1010); assay: Inhibition of receptor phosphorylation, ELISA, Hs 746T cells; type: cell-based
VEGFR2 [2] = biological target: VEGFR2 (Homo sapiens, UniProt P35968); assay: Inhibition of receptor phosphorylation, ELISA, HUVEC/VEGF165; type: cell-based; settings: Cellular IC50 ± SD, VEGFR2 autophosphorylation, serum-free
Chain of VEGFR2 (Homo sapiens, UniProt P35968) (P35968 20-1356): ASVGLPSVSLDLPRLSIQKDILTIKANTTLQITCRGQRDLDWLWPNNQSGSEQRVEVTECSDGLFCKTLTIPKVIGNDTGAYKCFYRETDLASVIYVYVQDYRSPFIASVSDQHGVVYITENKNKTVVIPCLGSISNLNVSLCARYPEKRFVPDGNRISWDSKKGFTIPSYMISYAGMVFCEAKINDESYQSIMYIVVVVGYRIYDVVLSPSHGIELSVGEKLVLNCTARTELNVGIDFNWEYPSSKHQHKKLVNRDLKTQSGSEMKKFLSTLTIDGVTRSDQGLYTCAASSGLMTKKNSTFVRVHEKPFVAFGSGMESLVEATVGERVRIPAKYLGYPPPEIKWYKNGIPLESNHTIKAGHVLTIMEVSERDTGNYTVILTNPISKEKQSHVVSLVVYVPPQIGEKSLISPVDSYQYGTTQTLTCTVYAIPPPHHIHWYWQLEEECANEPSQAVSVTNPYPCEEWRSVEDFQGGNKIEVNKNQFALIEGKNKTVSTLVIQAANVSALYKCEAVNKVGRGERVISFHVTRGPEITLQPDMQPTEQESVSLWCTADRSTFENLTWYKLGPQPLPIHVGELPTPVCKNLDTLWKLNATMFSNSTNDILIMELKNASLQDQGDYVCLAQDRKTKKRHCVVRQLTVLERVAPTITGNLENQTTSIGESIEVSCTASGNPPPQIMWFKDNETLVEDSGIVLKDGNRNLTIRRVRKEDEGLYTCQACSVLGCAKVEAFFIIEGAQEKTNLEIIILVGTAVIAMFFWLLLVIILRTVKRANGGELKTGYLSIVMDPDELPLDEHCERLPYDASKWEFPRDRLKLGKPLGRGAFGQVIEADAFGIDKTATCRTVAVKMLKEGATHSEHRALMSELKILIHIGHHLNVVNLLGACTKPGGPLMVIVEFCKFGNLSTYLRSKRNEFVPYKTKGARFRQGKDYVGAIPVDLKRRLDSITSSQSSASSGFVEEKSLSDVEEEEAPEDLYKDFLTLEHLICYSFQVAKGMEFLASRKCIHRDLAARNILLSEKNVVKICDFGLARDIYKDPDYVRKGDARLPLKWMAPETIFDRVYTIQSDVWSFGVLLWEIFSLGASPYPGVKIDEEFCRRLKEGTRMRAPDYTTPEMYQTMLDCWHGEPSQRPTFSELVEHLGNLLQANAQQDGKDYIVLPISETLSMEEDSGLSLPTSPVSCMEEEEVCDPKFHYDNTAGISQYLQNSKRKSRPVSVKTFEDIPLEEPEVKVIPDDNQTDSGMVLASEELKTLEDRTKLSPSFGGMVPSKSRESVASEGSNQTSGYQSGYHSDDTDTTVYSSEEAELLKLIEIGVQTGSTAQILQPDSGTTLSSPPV

TYRO3 = biological target: T2, TYRO3 (Homo sapiens, UniProt Q06418); assay: Inhibition of receptor phosphorylation, ELISA, TYRO3-transfected 293A cells; type: cell-based
T2 sequence (Q06418 41-890): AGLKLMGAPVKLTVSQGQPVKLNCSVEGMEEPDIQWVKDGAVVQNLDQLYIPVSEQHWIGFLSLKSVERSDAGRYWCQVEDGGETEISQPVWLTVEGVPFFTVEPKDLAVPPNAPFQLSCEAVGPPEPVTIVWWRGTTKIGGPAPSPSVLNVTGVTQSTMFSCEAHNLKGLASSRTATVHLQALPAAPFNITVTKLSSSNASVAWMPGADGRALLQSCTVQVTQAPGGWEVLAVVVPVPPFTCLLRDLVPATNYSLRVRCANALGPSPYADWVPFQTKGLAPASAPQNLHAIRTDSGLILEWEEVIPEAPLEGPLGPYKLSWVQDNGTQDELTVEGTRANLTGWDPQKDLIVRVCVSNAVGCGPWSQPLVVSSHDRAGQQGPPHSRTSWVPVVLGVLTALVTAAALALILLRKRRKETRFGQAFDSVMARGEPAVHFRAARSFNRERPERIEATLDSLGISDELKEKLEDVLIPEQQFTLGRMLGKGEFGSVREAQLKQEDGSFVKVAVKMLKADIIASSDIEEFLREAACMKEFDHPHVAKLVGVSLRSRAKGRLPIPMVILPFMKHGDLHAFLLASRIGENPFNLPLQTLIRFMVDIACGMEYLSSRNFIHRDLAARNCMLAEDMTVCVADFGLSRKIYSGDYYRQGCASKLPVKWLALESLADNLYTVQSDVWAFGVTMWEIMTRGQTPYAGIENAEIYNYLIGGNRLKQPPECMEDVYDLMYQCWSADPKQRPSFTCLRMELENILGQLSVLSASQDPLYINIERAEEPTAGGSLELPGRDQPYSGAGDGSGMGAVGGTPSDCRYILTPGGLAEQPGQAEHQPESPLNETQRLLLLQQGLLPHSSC
Procedure, shortened: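 293A cells transfected with TYRO3 were serum-starved 3–24 h, then incubated 1 h in serum-free medium with serially diluted test compound. Receptor phosphorylation quantified by ELISA to derive IC50.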

SNU-5 cells = assay: Cellular proliferation, BrdU incorporation ELISA; type: cell-based; settings: Homo sapiens, SNU-5, 48 h, read-out: Proliferation IC50
Procedure, shortened: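 SNU-5 seeded at 7,500 cells/well in triplicate in IMDM + 10% FBS + 1% penicillin-streptomycin, overnight at 37°C, 5% CO2. Serial dilutions added for 48 h. BrdU labelling 2 h at 37°C. Plates spun 300 × g, 10 min before medium removal. FixDenat 30 min at RT, anti-BrdU-POD 90 min at RT, washes, chemiluminescent read.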

MET [3] = biological target: T1, MET; assay: MET phosphorylation in Hs 746T tumors in vivo; set-up: species or system mice; settings: Hs 746T model; single dose of 100 mg/kg
VEGFR2 [4] = biological target: VEGFR2 (Mus musculus, UniProt P35918); type: in vivo, mice; settings: lung
Chain of VEGFR2 (Mus musculus, UniProt P35918) (P35918 20-1345): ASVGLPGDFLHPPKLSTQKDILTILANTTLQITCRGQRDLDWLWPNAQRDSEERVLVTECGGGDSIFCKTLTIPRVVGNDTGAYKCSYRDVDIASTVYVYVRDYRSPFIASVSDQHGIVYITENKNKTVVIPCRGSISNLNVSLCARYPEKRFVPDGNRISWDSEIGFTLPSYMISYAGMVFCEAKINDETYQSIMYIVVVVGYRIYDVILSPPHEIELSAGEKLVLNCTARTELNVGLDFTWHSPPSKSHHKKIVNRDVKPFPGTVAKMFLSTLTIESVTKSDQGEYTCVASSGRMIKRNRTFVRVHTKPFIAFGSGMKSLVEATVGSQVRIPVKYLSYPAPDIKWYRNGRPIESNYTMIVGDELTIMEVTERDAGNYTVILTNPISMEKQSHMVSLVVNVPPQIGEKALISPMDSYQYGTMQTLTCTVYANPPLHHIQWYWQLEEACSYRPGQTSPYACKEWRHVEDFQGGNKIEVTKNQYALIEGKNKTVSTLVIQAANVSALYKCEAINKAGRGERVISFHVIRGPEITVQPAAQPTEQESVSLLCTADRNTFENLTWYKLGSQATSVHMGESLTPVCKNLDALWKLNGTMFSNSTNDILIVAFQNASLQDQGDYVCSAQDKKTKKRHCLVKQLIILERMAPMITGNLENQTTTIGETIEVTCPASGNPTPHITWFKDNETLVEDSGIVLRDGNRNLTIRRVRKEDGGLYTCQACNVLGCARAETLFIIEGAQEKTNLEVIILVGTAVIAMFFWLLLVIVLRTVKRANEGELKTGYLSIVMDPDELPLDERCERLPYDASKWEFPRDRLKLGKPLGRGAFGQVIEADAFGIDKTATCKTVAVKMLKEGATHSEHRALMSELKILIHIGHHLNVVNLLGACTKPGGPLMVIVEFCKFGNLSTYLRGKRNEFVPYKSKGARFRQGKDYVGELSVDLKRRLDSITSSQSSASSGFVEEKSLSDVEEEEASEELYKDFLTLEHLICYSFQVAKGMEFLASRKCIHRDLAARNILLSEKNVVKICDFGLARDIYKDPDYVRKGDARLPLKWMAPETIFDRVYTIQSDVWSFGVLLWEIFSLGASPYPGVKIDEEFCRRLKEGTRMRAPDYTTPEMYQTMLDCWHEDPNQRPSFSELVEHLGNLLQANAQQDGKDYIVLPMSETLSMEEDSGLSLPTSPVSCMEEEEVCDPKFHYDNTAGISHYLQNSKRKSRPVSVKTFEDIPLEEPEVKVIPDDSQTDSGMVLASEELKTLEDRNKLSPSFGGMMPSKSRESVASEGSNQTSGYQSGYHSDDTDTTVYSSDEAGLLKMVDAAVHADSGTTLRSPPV
Procedure, shortened: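 Hs 746T tumour-bearing mice received single oral doses (30 or 100 mg/kg; n = 5 pooled) or vehicle (n = 6 pooled). Then hVEGF (10 μg i.v.) 3.5 h later, 30 min before sacrifice. Lung homogenate immunoprecipitated overnight with anti-VEGFR2 on Protein A magnetic beads; Western for phospho- and total VEGFR2, infrared imaging. 100 mg/kg group also sampled every 12 h to 48 h.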

[5] = Plasma protein binding, rapid equilibrium dialysis; type: in vitro ADME; settings: mouse
Procedure, shortened: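 Rapid equilibrium dialysis against PBS at 10 μmol/L test compound, 16 h incubation, in triplicate.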

MDA-MB-231 tumors = assay: MDA-MB-231 xenograft tumor growth; type: in vivo, mice; settings: 14 days, oral
Procedure, shortened: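 Human tumour cells inoculated into the rear flank. Mice randomised at mean volumes of ~200 mm3 (Hs 746T), ~120 mm3 (MDA-MB-231), ~100 mm3 (NCI-H441) or ~90 mm3 (SNU-5). Oral gavage once daily with test compound or vehicle. Tumour volume and body weight measured at least twice weekly. […], using mean volumes at extraction and dosing start.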

[6] = rats; cited from earlier work

Compound CNC(=O)c1cc2c(Oc3ccc(NC(=O)C4(C(=O)Nc5ccc(F)cc5)CC4)cc3)ccnc2cc1OC [XL092] has an IC50 (MET [1]) of 0.0254 ± 0.00132 µM, an IC50 (VEGFR2 [2]) of 0.00157 ± 0.00152 µM and an IC50 (TYRO3) of 0.306 ± 0.00137 µM. For the same compound, the IC50 (SNU-5 cells) was 0.0989 µM, the “duration of inhibition of MET phosphorylation” value (MET [3]) was “approximately 24 hours” and the “duration of inhibition of VEGFR2 phosphorylation” value (VEGFR2 [4]; Hs 746T model, single dose of 100 mg/kg) was “approximately 24 hours”. The “pVEGFR2 Inhibition, %” value (VEGFR2 [4]; Hs 746T tumor-bearing mice, 30 mg/kg single bolus, 4 hours after treatment) was “complete abolishment”, the fraction unbound at 16 h, 10 μmol/L [5] was 0.003 and the Tumor growth inhibition (MDA-MB-231 tumors; 3 mg/kg/day) was 73.6%. For the same compound, the Tumor growth inhibition (MDA-MB-231 tumors; 10 mg/kg/day) was 78.6% and the half-life [6] was “approximately 7 hours”.
